Test results as given in paper PMC7644900 (Heliyon, 2020).

Key:
[1] = tested on: K. pneumonia (ATCC 13883); assay: Antibacterial broth-dilution MIC; assay type: cell-based, Klebsiella pneumonia
Outline: (§1)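 Broth-dilution in 96-well plates against S. aureus ATCC 29213, B. cereus ATCC 10876, E. coli ATCC 22922, K. pneumoniae ATCC 13883 and P. aeruginosa. Test compound concentrations spanned 10–100 mM. CTAB served as positive control and DMSO as negative control. Activity was reported as minimum inhibitory concentration.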

[2] = tested on: P. aeruginosa (ATCC 27853); assay: Antibacterial broth-dilution MIC; assay type: cell-based, Pseudomonas aeruginosa
Outline: as §1

E. coli (ATCC 22922) = assay: Antibacterial broth-dilution MIC; assay type: cell-based, Escherichia coli
Outline: as §1

S.aureus (ATCC 29213) = assay: Antibacterial broth-dilution MIC; assay type: cell-based, Staphylococcus aureus
Outline: as §1

B.cereus (ATCC 10876) = assay: Antibacterial broth-dilution MIC; assay type: cell-based, Bacillus cereus
Outline: as §1

HaCaT cells = assay: In-vitro cytotoxicity MTT assay; assay type: cell-based, human
Outline: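 HaCaT cells in DMEM with FBS, glutamine and penicillin/streptomycin were seeded one day earlier and incubated 24 h. Exposed to test compound (20–1.25 mg/mL), 4% ethyl acetate blank or 20% DMSO control for 24 h at 37 °C, 5% CO2. Morphology was checked by microscopy. After PBS wash, MTT (1 mg/mL) was added for 2 h, dissolved in isopropanol and absorbance read. Mean of 3 wells, ≥3 independent experiments.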

[3] = target: T1, bovine serum albumin (BSA) (Bos taurus, UniProt P02769); assay: Competitive BSA binding experiments using site markers warfarin and ibuprofen; details: 298 K
[4] = target: T1, bovine serum albumin (BSA); assay: Thermodynamic BSA binding studies; details: for ΔH (enthalpy change) / ΔS (entropy change): van't Hoff, 298-313 K
Outline: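 BSA (10 μM) in phosphate buffer pH 7.4 in a 1.0 cm quartz cuvette. Excitation 295 nm, emission scanned 300–400 nm at 298, 308 and 313 K. Titrated with 15 μL of test compound. Binding constants were taken at each temperature, with ΔG = −RT lnKa. ΔH and ΔS were calculated from the Ka values across the three temperatures.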

[5] = target: T1, bovine serum albumin (BSA); assay: BSA steady state/intrinsic fluorescence quenching study; assay type: binding; details: 298 K; for bimolecular quenching constant Kq x 10^12: pH 7.4, τ0 10^−8 s; for Stern-Volmer constant Ksv x 10^4 / binding constant Ka: phosphate buffer pH 7.4
Outline: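 BSA (10 μM stock) in phosphate buffer pH 7.4 in a 1.0 cm quartz cuvette at 298 K. Intrinsic fluorescence: excitation 295 nm, scan 300–400 nm, intensity read at 336 nm. Slits were 10 nm (excitation) and 5.0 nm (emission). Titrated with test compound stock (0.001 M) and read after each addition. Ksv and Kq were obtained from Stern-Volmer plots of F0/F versus quencher concentration.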

[6] = Critical micelle concentration by pyrene fluorescence probe; assay type: physicochemical; details: 25 °C, pyrene as probe
Outline: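 Pyrene probe (0.1 mM methanol stock) was dried in vials, then test compound solutions were added to give 1.6 μM final pyrene. Mixed on an orbital shaker for 24 h and measured at 298 K. Excitation 334 nm, emission 350–450 nm, slits 5.0/2.5 nm. CMC was taken from the plot of I1 (373 nm)/I3 (384 nm) versus concentration.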

[7] = in the presence of Ibuprofen (site II marker)
[8] = in the presence of Warfarin (site I marker)

T1 sequence (P02769 25-607): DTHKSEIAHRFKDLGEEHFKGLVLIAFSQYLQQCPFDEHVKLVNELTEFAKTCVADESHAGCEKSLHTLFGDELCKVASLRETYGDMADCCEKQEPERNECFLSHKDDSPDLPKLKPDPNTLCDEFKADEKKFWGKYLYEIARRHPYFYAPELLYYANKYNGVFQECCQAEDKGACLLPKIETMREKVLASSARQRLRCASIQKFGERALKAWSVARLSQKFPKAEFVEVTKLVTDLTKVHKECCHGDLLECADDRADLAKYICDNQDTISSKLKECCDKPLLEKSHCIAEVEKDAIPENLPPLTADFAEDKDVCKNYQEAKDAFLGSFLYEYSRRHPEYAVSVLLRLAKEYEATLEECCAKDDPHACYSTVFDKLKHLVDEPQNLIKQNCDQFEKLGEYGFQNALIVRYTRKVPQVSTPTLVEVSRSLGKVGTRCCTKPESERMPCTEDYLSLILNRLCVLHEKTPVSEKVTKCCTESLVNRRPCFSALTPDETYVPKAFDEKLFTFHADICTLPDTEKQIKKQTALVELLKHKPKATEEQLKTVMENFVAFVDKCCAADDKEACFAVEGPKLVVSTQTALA

| Compound | % Cell Viability (HaCaT cells; 2.5, 24 h) | % Cell Viability (HaCaT cells; 5, 24 h) | % Cell Viability (HaCaT cells; 10, 24 h) | Ka ([3]; Blank (no site marker)) | Ka [3, 7] | Ka [3, 8] | MIC ([1]; Gram-negative) | Ka ([4]; 298 K) | ln Ka ([4]; 298 K) | ΔG (free energy) ([4]; 298 K) | Ka ([4]; 308 K) | ln Ka ([4]; 308 K) | ΔG (free energy) ([4]; 308 K) | Ka ([4]; 313 K) | ln Ka ([4]; 313 K) | ΔG (free energy) ([4]; 313 K) | ΔH (enthalpy change) [4] | ΔS (entropy change) [4] | MIC ([2]; Gram-negative) | bimolecular quenching constant Kq x 10^12 [5] | further results |
| --- | --- | --- | --- | --- | --- | --- | --- | --- | --- | --- | --- | --- | --- | --- | --- | --- | --- | --- | --- | --- | --- |
| CCCCCCCCCCCCCCCC[N+](C)(C)C [+ve control, Cetyltrimethylammonium bromide, reference compound] | – | – | – | – | – | – | – | – | – | – | – | – | – | – | – | – | – | – | – | – | MIC ([1]; Klebsiella pneumoniae, ATCC13883): 10.7 µM; MIC ([2]; Pseudomonas aeruginosa, ATCC27853): 171 µM; MIC (E. coli (ATCC 22922); Escherichia coli, ATCC22922): 686 µM; MIC (S.aureus (ATCC 29213); Staphylococcus aureus, ATCC29213): 15.2 µM; MIC (B.cereus (ATCC 10876); Bacillus cereus, ATCC10876): 12.3 µM |
| Didecanoyl 2,2′-disulfanediyldibenzamide [Compound 2] | 100.0% | 100.0% | 63.7% | 429000 M⁻¹ | 64600 M⁻¹ | 15700 M⁻¹ | 26300 µM | 225000 M⁻¹ | 12.32 | -30.60 KJmol^−1 | 3580 M⁻¹ | 8.18 | -20.76 KJmol^−1 | 405 M⁻¹ | 6.00 | -15.77 KJmol^−1 | -325.26 KJmol^−1 | -988.78 Jmol^−1K^−1 | 25600 µM | 2.26 x 10^12 M^−1s^−1 | toxicity to the cells (in words) (HaCaT cells; at a concentration of <10 mg/ml): non-toxic; Stern-Volmer constant Ksv x 10^4 [5]: 2.26 x 10^4 M^−1; binding constant Ka [5]: 225000 M⁻¹; MIC (E. coli (ATCC 22922); Gram-negative): >25300 µM; MIC (S.aureus (ATCC 29213); Gram-positive): 5400 µM; MIC (B.cereus (ATCC 10876); Gram-positive): 2530 µM |
| Dioctyl 2,2′-disulfanediyldibenzamide [Compound 1] | 82.9% | 62.6% | 23.0% | 5060 M⁻¹ | 2110 M⁻¹ | 4950 M⁻¹ | 25300 µM | 5470 M⁻¹ | 8.61 | -21.68 KJmol^−1 | 3250 M⁻¹ | 8.09 | -18.73 KJmol^−1 | 461 M⁻¹ | 6.13 | -17.26 KJmol^−1 | -109.5 KJmol^−1 | -294.7 Jmol^−1K^−1 | >15600 µM | 7.45 x 10^12 M^−1s^−1 | % Cell Viability (HaCaT cells; 20, 24 h): 18.4%; cell death by changes in cell morphology (HaCaT cells; microscopy, 10 mg/ml (Figure 5)): considerable amount of cell death; Stern-Volmer constant Ksv x 10^4 [5]: 7.45 x 10^4 M^−1; binding constant Ka [5]: 5470 M⁻¹; MIC (E. coli (ATCC 22922); Gram-negative): 21400 µM; CMC [6]: 0.163 mM; MIC (S.aureus (ATCC 29213); Gram-positive): 12500 µM; MIC (B.cereus (ATCC 10876); Gram-positive): 3120 µM |
